IC50 and inhibition data for 16 compounds are collected here from ChEMBL document CHEMBL5260824, “9-Deazapurines as Broad-Spectrum Inhibitors of the ABC Transport Proteins P-Glycoprotein, Multidrug Resistance-Associated Protein 1, and Breast Cancer Resistance Protein” (J Med Chem, 2017).

Data set [1] has as its target ATP-dependent translocase ABCB1 (Homo sapiens, UniProt P08183). The experiment in a line: Inhibition of P-gp (unknown origin) incubated for 30 mins by calcein AM analysis. An outline of the steps:
(§1)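 A2780/ADR cells (doxorubicin-selected, P-gp overexpressing), about 30,000 per well in Krebs-HEPES buffer pH 7.4, incubated 30 min at 37 °C with compound (100 nM–100 µM added solutions). Calcein AM (3.125 µM solution added) then fluorescence read every 60 s at 37 °C, ex 485/em 520 nm; slope over minutes 5–30 plotted vs log concentration. Cyclosporine A 10 µM = 100% inhibition, buffer = 0%.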

Data set [2] has as its target Multidrug resistance-associated protein 1 (Homo sapiens, UniProt P33527). The experiment in a line: Inhibition of MRP1 in human NCI-H69AR cells incubated for 180 mins in presence of daunorubicin by flow cytometry analysis. The class given is cell-based. An outline of the steps:
(§2)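 H69AR cells (doxorubicin-selected small cell lung cancer, RPMI-1640/20% FBS), about 60,000 per well, preincubated 15 min with compound (100 nM–100 µM added solutions, in unsupplemented medium), then daunorubicin (30 µM solution added); steady state after 180 min, 37 °C, 5% CO2. Cells resuspended; flow cytometry, 488 nm excitation, FL3 (≥670 nm). Reference inhibitor 75 at 10 µM = 100%; Imax relative to it.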

Data set [3] deals with T1, Broad substrate specificity ATP-binding cassette transporter ABCG2 (Homo sapiens, UniProt Q9UNQ0).
T1 sequence (Q9UNQ0 whole entry): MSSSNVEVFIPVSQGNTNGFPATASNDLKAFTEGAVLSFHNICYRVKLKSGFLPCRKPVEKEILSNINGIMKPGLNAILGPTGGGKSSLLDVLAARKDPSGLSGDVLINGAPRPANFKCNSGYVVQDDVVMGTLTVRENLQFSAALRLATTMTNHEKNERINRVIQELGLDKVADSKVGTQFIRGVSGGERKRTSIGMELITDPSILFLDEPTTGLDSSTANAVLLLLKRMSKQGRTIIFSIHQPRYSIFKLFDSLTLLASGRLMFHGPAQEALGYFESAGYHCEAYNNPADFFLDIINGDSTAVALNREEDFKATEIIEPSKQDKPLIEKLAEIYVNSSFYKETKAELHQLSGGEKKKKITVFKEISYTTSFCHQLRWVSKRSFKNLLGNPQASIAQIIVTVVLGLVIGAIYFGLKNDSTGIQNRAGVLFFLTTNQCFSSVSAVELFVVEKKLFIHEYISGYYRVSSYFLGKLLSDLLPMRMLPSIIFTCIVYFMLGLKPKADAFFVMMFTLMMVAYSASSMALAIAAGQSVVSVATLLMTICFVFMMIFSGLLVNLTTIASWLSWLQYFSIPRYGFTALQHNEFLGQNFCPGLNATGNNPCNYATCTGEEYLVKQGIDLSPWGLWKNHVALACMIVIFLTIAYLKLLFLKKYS
The experiment in a line: Inhibition of BCRP (unknown origin) expressed in dog MDCK-II cells using pheophorbide A as substrate preincubated for 20 mins followed by substrate addition and measured after 120 mins by flow cytometry analysis. Format: cell-based. The method, boiled down: (§3)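 MDCK II cells transfected with human wild-type BCRP cDNA C-terminally fused to GFP, grown in DMEM/10% FBS. About 45,000 cells per well preincubated 20 min at 37 °C, 5% CO2 with compound (100 nM–100 µM added solutions), then pheophorbide A (5 µM solution added) for 120 min to steady state. Resuspended; flow cytometry, 488 nm excitation, FL3 (≥670 nm); GFP in FL1. Reference inhibitor 24 at 10 µM = 100%.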

The next data set deals with MRP1 (Homo sapiens, UniProt P33527). Briefly: Inhibition of MRP1 in human NCI-H69AR cells at 10 uM incubated for 180 mins in presence of daunorubicin by flow cytometry analysis relative to control. The class given is cell-based. The note with it: probe daunorubicin. An outline of the steps: as §2
MRP1, sequence (P33527 whole entry): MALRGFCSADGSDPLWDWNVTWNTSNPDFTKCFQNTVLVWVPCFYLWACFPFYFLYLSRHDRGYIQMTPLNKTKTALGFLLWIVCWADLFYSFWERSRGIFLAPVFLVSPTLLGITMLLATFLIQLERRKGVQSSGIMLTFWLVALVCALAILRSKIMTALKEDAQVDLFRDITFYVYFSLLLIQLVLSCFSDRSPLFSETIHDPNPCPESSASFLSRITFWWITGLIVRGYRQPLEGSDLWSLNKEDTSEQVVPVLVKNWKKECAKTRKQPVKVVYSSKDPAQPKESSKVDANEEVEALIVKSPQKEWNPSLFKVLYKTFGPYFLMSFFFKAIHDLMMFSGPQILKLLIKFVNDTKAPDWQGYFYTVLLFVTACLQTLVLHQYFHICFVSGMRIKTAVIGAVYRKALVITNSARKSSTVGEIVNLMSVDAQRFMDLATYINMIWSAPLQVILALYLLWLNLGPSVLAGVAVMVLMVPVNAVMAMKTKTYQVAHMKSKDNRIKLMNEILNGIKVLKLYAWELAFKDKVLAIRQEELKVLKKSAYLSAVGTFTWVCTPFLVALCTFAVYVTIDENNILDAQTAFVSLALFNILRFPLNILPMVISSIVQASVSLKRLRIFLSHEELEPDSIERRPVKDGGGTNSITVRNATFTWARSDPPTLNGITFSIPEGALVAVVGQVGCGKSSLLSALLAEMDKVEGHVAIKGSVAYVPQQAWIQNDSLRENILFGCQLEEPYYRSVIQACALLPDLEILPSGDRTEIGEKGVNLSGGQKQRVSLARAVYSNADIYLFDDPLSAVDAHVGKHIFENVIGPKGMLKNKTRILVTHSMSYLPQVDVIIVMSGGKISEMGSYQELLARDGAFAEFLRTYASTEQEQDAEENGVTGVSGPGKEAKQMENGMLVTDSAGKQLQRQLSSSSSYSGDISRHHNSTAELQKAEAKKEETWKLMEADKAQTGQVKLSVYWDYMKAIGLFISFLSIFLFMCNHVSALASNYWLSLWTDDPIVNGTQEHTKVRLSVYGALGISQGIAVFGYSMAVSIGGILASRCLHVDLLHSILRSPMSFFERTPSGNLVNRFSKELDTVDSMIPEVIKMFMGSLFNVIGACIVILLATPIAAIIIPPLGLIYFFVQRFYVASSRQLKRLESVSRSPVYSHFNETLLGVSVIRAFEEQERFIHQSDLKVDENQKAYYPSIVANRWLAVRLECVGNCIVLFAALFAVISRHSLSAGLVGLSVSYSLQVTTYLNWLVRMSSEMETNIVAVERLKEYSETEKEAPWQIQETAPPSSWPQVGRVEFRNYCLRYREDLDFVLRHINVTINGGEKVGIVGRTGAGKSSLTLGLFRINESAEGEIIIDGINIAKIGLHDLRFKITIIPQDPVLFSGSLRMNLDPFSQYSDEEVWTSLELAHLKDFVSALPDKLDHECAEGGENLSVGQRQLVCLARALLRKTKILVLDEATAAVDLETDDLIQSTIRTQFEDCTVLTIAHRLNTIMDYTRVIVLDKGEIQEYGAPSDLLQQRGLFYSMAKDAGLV
The next data set deals with T2, BCRP (ABCG2) (Homo sapiens, UniProt Q9UNQ0).
T2 sequence (Q9UNQ0 whole entry): T1 sequence (Q9UNQ0 whole entry)
Briefly: Inhibition of BCRP (unknown origin) expressed in dog MDCK-II cells at 10 uM using pheophorbide A as substrate preincubated for 20 mins followed by substrate addition and measured after 120 mins by flow cytometry analysis relative to control. The class given is cell-based. Conditions: probe pheophorbide A. An outline of the steps: as §3

In the next data set the target is P-gp (ABCB1) (Homo sapiens, UniProt P08183). Briefly: Inhibition of P-gp (unknown origin) at 10 uM incubated for 30 mins by calcein AM analysis relative to control. Conditions: probe calcein AM. An outline of the steps:
as §1

P-gp (ABCB1), sequence (P08183 whole entry): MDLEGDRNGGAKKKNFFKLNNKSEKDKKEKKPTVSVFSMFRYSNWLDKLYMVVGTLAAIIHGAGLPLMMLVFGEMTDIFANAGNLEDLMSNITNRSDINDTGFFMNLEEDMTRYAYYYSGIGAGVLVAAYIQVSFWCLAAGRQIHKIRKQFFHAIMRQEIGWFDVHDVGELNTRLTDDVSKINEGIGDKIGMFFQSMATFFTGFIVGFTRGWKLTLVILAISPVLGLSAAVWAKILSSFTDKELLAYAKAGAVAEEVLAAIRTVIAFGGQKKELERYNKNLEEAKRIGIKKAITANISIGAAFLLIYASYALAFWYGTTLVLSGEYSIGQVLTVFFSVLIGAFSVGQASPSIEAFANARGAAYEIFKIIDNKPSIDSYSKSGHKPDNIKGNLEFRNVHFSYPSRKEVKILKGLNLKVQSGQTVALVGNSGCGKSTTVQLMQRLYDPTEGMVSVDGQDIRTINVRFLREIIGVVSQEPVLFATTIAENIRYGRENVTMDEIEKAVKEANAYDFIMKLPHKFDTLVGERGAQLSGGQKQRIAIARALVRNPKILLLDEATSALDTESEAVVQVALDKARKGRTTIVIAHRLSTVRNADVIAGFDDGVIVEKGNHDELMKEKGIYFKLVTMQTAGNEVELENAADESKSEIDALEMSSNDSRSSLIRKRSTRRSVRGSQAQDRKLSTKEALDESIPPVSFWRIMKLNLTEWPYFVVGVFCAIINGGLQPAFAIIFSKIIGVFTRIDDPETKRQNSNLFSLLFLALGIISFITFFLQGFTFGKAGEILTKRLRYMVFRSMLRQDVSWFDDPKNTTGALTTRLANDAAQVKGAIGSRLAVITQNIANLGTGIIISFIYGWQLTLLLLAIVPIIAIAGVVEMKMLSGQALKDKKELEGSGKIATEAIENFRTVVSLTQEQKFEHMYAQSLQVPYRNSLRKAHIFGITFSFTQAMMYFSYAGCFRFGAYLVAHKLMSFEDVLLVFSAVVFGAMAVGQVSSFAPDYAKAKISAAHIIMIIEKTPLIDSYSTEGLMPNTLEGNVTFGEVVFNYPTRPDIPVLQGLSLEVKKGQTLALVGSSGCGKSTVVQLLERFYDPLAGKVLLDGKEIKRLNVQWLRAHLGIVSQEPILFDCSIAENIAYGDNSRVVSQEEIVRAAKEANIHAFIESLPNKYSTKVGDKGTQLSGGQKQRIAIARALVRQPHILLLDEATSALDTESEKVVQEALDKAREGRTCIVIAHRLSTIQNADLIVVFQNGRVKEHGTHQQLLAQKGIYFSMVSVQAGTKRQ
Multidrug resistance-associated protein 1, sequence (P33527 whole entry): as the sequence (P33527 whole entry) above
ATP-dependent translocase ABCB1, sequence (P08183 whole entry): as the sequence (P08183 whole entry) above

With `N#Cc1c2n(c3c(N4CCN(CCc5ccccc5)CC4)ncnc13)CCCC2`, the IC50 in data set [1] is 9630 nM.
With `CCn1cc(C#N)c2ncnc(N3CCN(CCc4c[nH]c5ccccc45)CC3)c21`, the values for the IC50 in data set [2] and in data set [3] were 855 nM and 13800 nM, respectively. In addition, on MRP1, the inhibition at 3 h, 10 µM was above 25%. On BCRP (ABCG2), this compound displayed an inhibition at 2 h, 10 µM above 25%.
As to `N#Cc1c2n(c3c(N4CCN(CCc5ccncc5)CC4)ncnc13)CCCCC2`, the IC50 was 1140 nM in data set [2] and 12400 nM in data set [3]. Besides, on P-gp (ABCB1), the inhibition at 0.5 h, 10 µM was above 25%. Further, the inhibition at 3 h, 10 µM on MRP1 came out at 25%. Besides, the inhibition at 2 h, 10 µM against BCRP (ABCG2) is above 25%.
For the compound `CCOc1ccc(-n2cc(C#N)c3ncnc(N4CCN(CCc5ccccc5)CC4)c32)cc1`, the IC50 in data set [2] was 1320 nM. For the same compound, the inhibition at 0.5 h, 10 µM at P-gp (ABCB1) was above 25%. Moreover, the inhibition at 3 h, 10 µM on MRP1 was above 25%. In addition, the inhibition at 2 h, 10 µM on BCRP (ABCG2) was above 25%.
For `N#Cc1c2n(c3c(N4CCN(c5ccccn5)CC4)ncnc13)CCCC2`, the IC50 in data set [2] came to 1020 nM; in data set [3] it was 4860 nM. At P-gp (ABCB1), the inhibition at 0.5 h, 10 µM was above 25%. For the same compound, the inhibition at 3 h, 10 µM at MRP1 turned out to be 25%. For the same compound, the inhibition at 2 h, 10 µM against BCRP (ABCG2) is above 25%.
Take `N#Cc1c2n(c3c(NCCc4c[nH]c5ccccc45)ncnc13)CCCC2`: in data set [2], the IC50 was 957 nM. In addition, the inhibition at 0.5 h, 10 µM at P-gp (ABCB1) is above 25%. For the same compound, the inhibition at 3 h, 10 µM at MRP1 turned out to be 25%. The compound also gave an inhibition at 2 h, 10 µM against BCRP (ABCG2) above 25%.
As to `CCCn1cc(C#N)c2ncnc(N3CCN(CCc4c[nH]c5ccccc45)CC3)c21`, the IC50 in data set [2] came out at 468 nM. The inhibition at 3 h, 10 µM on MRP1 was above 25%.
Turning to `N#Cc1c2n(c3c(N4CCN(CCc5ccncc5)CC4)ncnc13)CCCC2`, the values for the half-inhibitory concentration (IC50) in data set [2] and in data set [3] were 672 nM and 27800 nM, respectively. The inhibition at 0.5 h, 10 µM on P-gp (ABCB1) was above 25%. For the same compound, the inhibition at 3 h, 10 µM at MRP1 was determined as 25%. Moreover, on BCRP (ABCG2), the inhibition at 2 h, 10 µM was above 25%.
For `N#Cc1c2n(c3c(N4CCN(C(=O)c5ccco5)CC4)ncnc13)CCCCC2`, the concentration for half-maximal inhibition (IC50) in data set [2] was 1010 nM; in data set [3], 12900 nM. For the same compound, the inhibition at 0.5 h, 10 µM at P-gp (ABCB1) was above 25%. At MRP1, the inhibition at 3 h, 10 µM was above 25%. Further, the inhibition at 2 h, 10 µM at BCRP (ABCG2) was above 25%.
With `N#Cc1cn(CCc2ccccc2)c2c(N3CCN(Cc4ccc5c(c4)OCO5)CC3)ncnc12`, the IC50 in data set [2] turned out to be 1800 nM. Moreover, at P-gp (ABCB1), the inhibition at 0.5 h, 10 µM is above 25%. Besides, the inhibition at 3 h, 10 µM at MRP1 is above 25%. On BCRP (ABCG2), the inhibition at 2 h, 10 µM is above 25%.
On to `Cn1cc(C#N)c2ncnc(N3CCN(CCc4c[nH]c5ccccc45)CC3)c21`, for which, in data set [2], the IC50 was determined as 337 nM. Further, the inhibition at 3 h, 10 µM at MRP1 was above 25%.
As for `N#Cc1c2n(c3c(N4CCN(c5ccccn5)CC4)ncnc13)CCCCC2`, the inhibition at 0.5 h, 10 µM at P-gp (ABCB1) was above 25%. In addition, the inhibition at 3 h, 10 µM at MRP1 amounted to 25%. Further, on BCRP (ABCG2), the inhibition at 2 h, 10 µM was above 25%.
For `N#Cc1c2n(c3c(N4CCN(CCc5c[nH]c6ccccc56)CC4)ncnc13)CCCCC2`, the IC50 in data set [1] was 1710 nM; in data set [2] it was 289 nM. Besides, at P-gp (ABCB1), the inhibition at 0.5 h, 10 µM was above 25%. Also, the inhibition at 3 h, 10 µM on MRP1 came out at 25%. The inhibition at 2 h, 10 µM at BCRP (ABCG2) is above 25%.
On to `N#Cc1c2n(c3c(N4CCN(C(=O)c5ccco5)CC4)ncnc13)CCCC2`, for which the IC50 worked out at 883 nM in data set [2] and 29500 nM in data set [3]. In addition, the inhibition at 0.5 h, 10 µM on P-gp (ABCB1) is above 25%. Further, the inhibition at 3 h, 10 µM on MRP1 was above 25%. The inhibition at 2 h, 10 µM against BCRP (ABCG2) is above 25%.
Regarding `COc1ccccc1-n1cc(C#N)c2ncnc(N3CCN(CCc4ccccc4)CC3)c21`, in data set [2], the IC50 came out at 638 nM. Further, the inhibition at 0.5 h, 10 µM at P-gp (ABCB1) was above 25%. Also, the inhibition at 3 h, 10 µM at MRP1 is above 25%. At BCRP (ABCG2), this compound registered an inhibition at 2 h, 10 µM above 25%.
Regarding `N#Cc1cn(-c2ccccc2)c2c(N3CCN(Cc4ccc5c(c4)OCO5)CC3)ncnc12`, the half-maximal inhibitory concentration (IC50) in data set [2] is 751 nM. For the same compound, the inhibition at 0.5 h, 10 µM at P-gp (ABCB1) was above 25%. Moreover, on MRP1, the inhibition at 3 h, 10 µM is above 25%. In addition, the inhibition at 2 h, 10 µM against BCRP (ABCG2) was above 25%.
